Source: ChEMBL document CHEMBL4414556, “Antiproliferative Acylated Glycerols from New Zealand Propolis” (2019)

What was measured:
Format in all cases: functional
[1] = test system: DLD-1; assay: Antiproliferative activity against human DLD1 cells assessed as cell growth inhibition at 110 uM by MTT assay relative to control
In short: (§1)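 Cells revived from cryostorage and grown under supplier-recommended conditions with test samples. Working solutions were made in 15% EtOH/Hank's balanced saline at 2 mg/mL solids. Final well concentrations were 110, 55 or 22 μM, and the 5-fluorouracil reference was run at 450, 150 and 50 nM. MTT viability read after incubation, expressed as % proliferation versus a cells-only control, with six replicates.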

[2] = test system: KYSE-30; assay: Antiproliferative activity against human KYSE-30 cells assessed as cell growth inhibition at 110 uM by MTT assay relative to control; in short: as §1
[3] = test system: KYSE-30; assay: Antiproliferative activity against human KYSE-30 cells assessed as cell growth inhibition at 22 uM by MTT assay relative to control; in short: as §1
[4] = test system: NCI-N87; assay: Antiproliferative activity against human NCI-N87 cells assessed as cell growth inhibition at 55 uM by MTT assay relative to control; in short: as §1
[5] = test system: NCI-N87; assay: Antiproliferative activity against human NCI-N87 cells assessed as cell growth inhibition at 110 uM by MTT assay relative to control; in short: as §1
[6] = test system: NCI-N87; assay: Antiproliferative activity against human NCI-N87 cells assessed as cell growth inhibition at 22 uM by MTT assay relative to control; in short: as §1
[7] = test system: DLD-1; assay: Antiproliferative activity against human DLD1 cells assessed as cell growth inhibition at 55 uM by MTT assay relative to control; in short: as §1
[8] = test system: KYSE-30; assay: Antiproliferative activity against human KYSE-30 cells assessed as cell growth inhibition at 55 uM by MTT assay relative to control; in short: as §1
[9] = test system: NCI-N87; assay: Antiproliferative activity against human NCI-N87 cells assessed as cell growth inhibition at 450 nM by MTT assay relative to control
In short: (§2)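 Cells revived from cryostorage and cultured under supplier-recommended conditions with test or reference samples. Working solutions at 2 mg/mL solids in 15% EtOH/Hank's balanced saline. 5-Fluorouracil positive control at final well concentrations of 450, 150 and 50 nM. MTT viability read-out after incubation, expressed as percentage proliferation versus cells-only control; six replicates for test and control.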

[10] = test system: KYSE-30; assay: Antiproliferative activity against human KYSE-30 cells assessed as cell growth inhibition at 450 nM by MTT assay relative to control; in short: as §2
[11] = test system: DLD-1; assay: Antiproliferative activity against human DLD1 cells assessed as cell growth inhibition at 450 nM by MTT assay relative to control; in short: as §2

Row | Structure (SMILES) | inhibition at 110 µM [1] [%] | inhibition at 110 µM [2] [%] | inhibition at 22 µM [3] [%] | inhibition at 55 µM [4] [%] | inhibition at 110 µM [5] [%] | inhibition at 22 µM [6] [%] | inhibition at 55 µM [7] [%] | inhibition at 55 µM [8] [%] | inhibition at 0.45 µM [9] [%] | inhibition at 0.45 µM [10] [%] | inhibition at 0.45 µM [11] [%]
1 | CCCCCCCCCCCC[C@@H](O)CCCC[C@@H](O)CC(=O)OCC(O)COC(C)=O (stereo not given in full) | 94 | 52 | 9 | 86 | 100 | 39 | 13 | 50 |  |  | 
2 | CCCCCCCCCCCC[C@@H](O)CCCC[C@@H](O)CC(=O)OCC(O)CO (stereo not given in full) | 80 | 52 |  |  | 100 |  |  |  |  |  | 
3 | CCCCCCCCCCCCC[C@@H](O)CCCC[C@@H](O)CC(=O)OCC(O)COC(C)=O (stereo not given in full) | 91 | 29 |  |  | 100 |  |  |  |  |  | 
4 | O=c1[nH]cc(F)c(=O)[nH]1 [FLUOROURACIL] |  |  |  |  |  |  |  |  | 8 | 17 | 21
5 | CCCCCCCCCCCCCCCC(=O)OCC(O)CO (stereo not given) [GLYCEROL MONOPALMITATE] | 72 | 75 |  |  | 100 |  |  |  |  |  | 
